The results in this text go back to ChEMBL document CHEMBL1145009 (J Med Chem, 2003).

Data set [1] deals with T1, Gonadotropin-releasing hormone receptor (Homo sapiens, UniProt P30968).
T1 sequence (P30968 whole entry): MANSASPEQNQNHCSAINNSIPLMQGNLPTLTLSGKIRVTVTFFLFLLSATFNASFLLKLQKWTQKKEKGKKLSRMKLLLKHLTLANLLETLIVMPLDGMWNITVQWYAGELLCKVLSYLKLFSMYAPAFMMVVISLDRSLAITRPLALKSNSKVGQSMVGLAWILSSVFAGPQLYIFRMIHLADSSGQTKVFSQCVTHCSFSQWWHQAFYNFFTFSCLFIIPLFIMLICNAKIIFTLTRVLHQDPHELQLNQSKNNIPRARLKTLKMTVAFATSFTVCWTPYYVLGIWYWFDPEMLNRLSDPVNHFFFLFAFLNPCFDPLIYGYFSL
Nature of the data set: Antagonist concentration required to inhibit specific binding of [125I]leuprorelin to human luteinizing releasing hormone receptor in cloned chinese hamster ovary (CHO) cells. The data set is classed as cell-based.

A short description of data set [2]: Tested for oral absorption in Cynomolgus Monkey at the dose of 10 mg/kg, activity expressed as Tmax (time required for Cmax). Format: ADME, organism-based, Macaca fascicularis. The following applies: in vivo. The arrangement: dose 10 mg/kg, route oral. In a few lines:
(§1)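 Single oral dose of 10 mg/kg as suspension in 0.5% methylcellulose to female cynomolgus monkeys (4–8 years, n = 3). Forearm-vein heparin plasma taken at 1, 3 and 6 h, deproteinized with 5% acetonitrile/0.05% TFA, compound measured by reverse-phase HPLC with UV detection at 320 nm.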

Data set [3] deals with Cynomolgus monkey. Nature of the data set: (§2) Tested for oral absorption in Cynomolgus Monkey at the dose of 10 mg/kg, activity expressed as area under curve (AUC). To be noted: in vivo. The arrangement: dose 10 mg/kg, route oral. Format: ADME, organism-based, Macaca fascicularis. In a few lines:
as §1

The nature of data set [4]: Tested for oral absorption in Cynomolgus Monkey at the dose of 10 mg/kg, activity expressed as Cmax. Format: ADME, organism-based, Macaca fascicularis. The arrangement: dose 10 mg/kg, route oral. To be noted: in vivo. The procedure, abridged:
as §1

Data set [5] is described as follows: as §2. Format: ADME, organism-based, Macaca fascicularis. The arrangement: dose 10 mg/kg, route oral. The following applies: in vivo. In a few lines:
as §1

A short description of data set [6]: Tested for plasma LH concentration in Castarted male Cynomolgus monkeys for oral administration at the dose of 30 mg/kg after 2 h. The data set is classed as functional, Cercopithecidae. The procedure, abridged:
(§3)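 Castrated (more than 6 months) male cynomolgus monkeys aged 4–9 years, chair-restrained, dosed orally at 30 mg/kg (3 mL/kg, n = 3) as suspension in 0.5% methylcellulose/1.2% citric acid; vehicle controls n = 3. Plasma LH from femoral-vein samples through 48 h, assayed by bioassay with mouse testicular cells; mean ± SEM and % of pretreatment.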

Data set [7] is described as follows: Tested for plasma LH concentration in Castarted male Cynomolgus monkeys for oral administration at the dose of 30 mg/kg after 24 h. Format: functional, Cercopithecidae. In a few lines:
as §3

Data set [8] in a line: Tested for plasma LH concentration in Castarted male Cynomolgus monkeys for oral administration at the dose of 10 mg/kg after 0 h. Format: functional, Cercopithecidae. The procedure, abridged:
(§4)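 Male cynomolgus monkeys (4–9 years), castrated more than 6 months earlier and chair-restrained, given 10 mg/kg orally (3 mL/kg, n = 3) in 0.5% methylcellulose with 1.2% citric acid; vehicle group n = 3. Femoral-vein heparin plasma taken at 0–48 h; LH measured by mouse testicular cell bioassay. Mean ± SEM, also as % of 0 h value.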

The nature of data set [9]: Tested for plasma LH concentration in Castarted male Cynomolgus monkeys for oral administration at the dose of 30 mg/kg after 0 h. Format: functional, Cercopithecidae. The procedure, abridged:
as §3

Data set [10] in a line: Tested for plasma LH concentration in Castarted male Cynomolgus monkeys for oral administration at the dose of 10 mg/kg after 8 h. The data set is classed as functional, Cercopithecidae. In a few lines:
as §4

Data set [11] can be described thus: Tested for plasma LH concentration in Castarted male Cynomolgus monkeys for oral administration at the dose of 10 mg/kg after 24 h. The data set is classed as functional, Cercopithecidae. The procedure, abridged: as §4
A short description of data set [12]: Tested for plasma LH concentration in Castarted male Cynomolgus monkeys for oral administration at the dose of 10 mg/kg after 4 h. The data set is classed as functional, Cercopithecidae. In a few lines: as §4
The nature of data set [13]: Tested for plasma LH concentration in Castarted male Cynomolgus monkeys for oral administration at the dose of 30 mg/kg after 4 h. Format: functional, Cercopithecidae. The procedure, abridged: as §3
The nature of data set [14]: Tested for plasma LH concentration in Castarted male Cynomolgus monkeys for oral administration at the dose of 30 mg/kg after 48 h. Format: functional, Cercopithecidae. In a few lines: as §3
The nature of data set [15]: Tested for plasma LH concentration in Castarted male Cynomolgus monkeys for oral administration at the dose of 10 mg/kg after 2 h. The data set is classed as functional, Cercopithecidae. In a few lines:
as §4

Data set [16] in a line: Tested for plasma LH concentration in Castarted male Cynomolgus monkeys for oral administration at the dose of 10 mg/kg after 48 h. Format: functional, Cercopithecidae. The procedure, abridged:
as §4

Data set [17] can be described thus: Tested for plasma LH concentration in Castarted male Cynomolgus monkeys for oral administration at the dose of 30 mg/kg after 8 h. Format: functional, Cercopithecidae. In a few lines:
as §3

`CCC(=O)Nc1ccc(-c2sc3c(c2CN(C)Cc2ccccc2)c(=O)n(-c2cccc(OC)c2)c(=O)n3Cc2c(F)cccc2F)cc1` showed an IC50 in [1] of 0.2 nM.

In [1], `CNC(=O)Nc1ccc(-c2sc3c(c2CN(C)Cc2ccccc2)c(=O)n(-c2ccccc2)c(=O)n3Cc2c(F)cccc2F)cc1` showed an IC50 of 0.1 nM.

Take `CCC(=O)Nc1ccc(-c2sc3c(c2CN(C)Cc2ccccc2)c(=O)n(-c2ccccc2)c(=O)n3Cc2c(F)cccc2F)cc1`: the Tmax in [2] was found to be 3 h. The AUC in data set [3] turned out to be 2.5 µM·h. Besides, in data set [4], the Cmax stood at 630 nM.

`CCC(=O)N(C)c1ccc(-c2sc3c(c2CN(C)Cc2ccccc2)c(=O)n(-c2cccc(OC)c2)c(=O)n3Cc2c(F)cccc2F)cc1` registered an IC50 in [1] of 20 nM.

`CCONC(=O)Nc1ccc(-c2sc3c(c2CN(C)Cc2ccccc2)c(=O)n(-c2ccccc2)c(=O)n3Cc2c(F)cccc2F)cc1` returned an IC50 in data set [1] of 0.2 nM.

`COc1ccc(-c2sc3c(c2CN(C)Cc2ccccc2)c(=O)n(-c2ccccc2)c(=O)n3Cc2c(F)cccc2F)cc1` gave an IC50 in [1] of 50 nM.

On to `COc1ccc(-c2sc3c(c2CN(C)Cc2ccccc2)c(=O)n(CC(C)C)c(=O)n3Cc2c(F)cccc2F)cc1`, for which, in [1], the IC50 was 400 nM.

In turn, `COc1ccc(-c2sc3c(c2CN(C)Cc2ccccc2)c(=O)n(Cc2ccccc2)c(=O)n3Cc2c(F)cccc2F)cc1` registered an IC50 in [1] of 400 nM.

`CC(C)ONC(=O)Nc1ccc(-c2sc3c(c2CN(C)Cc2ccccc2)c(=O)n(-c2ccccc2)c(=O)n3Cc2c(F)cccc2F)cc1` registered a concentration for half-maximal inhibition (IC50) in data set [1] of 0.6 nM.

In turn, `CN(Cc1ccccc1)Cc1c(-c2ccc(NC(=O)NO)cc2)sc2c1c(=O)n(-c1ccccc1)c(=O)n2Cc1c(F)cccc1F` displayed an IC50 in data set [1] of 0.4 nM.

Regarding `COc1ccc(-c2sc3c(c2CN(C)Cc2ccccc2)c(=O)n(-c2ccccc2Cl)c(=O)n3Cc2c(F)cccc2F)cc1`, the IC50 in [1] was found to be 80 nM.

For `COc1ccc(-c2sc3c(c2CN(C)Cc2ccccc2)c(=O)n(-c2ccc(Cl)cc2)c(=O)n3Cc2c(F)cccc2F)cc1`, the half-maximal inhibitory concentration (IC50) in [1] is 200 nM.

For the compound `COc1ccc(-c2sc3c(c2CN(C)Cc2ccccc2)c(=O)n(-c2cccc(Cl)c2)c(=O)n3Cc2c(F)cccc2F)cc1`, the IC50 in [1] is 200 nM.

The compound `COc1cccc(-n2c(=O)c3c(CN(C)Cc4ccccc4)c(-c4ccc([N+](=O)[O-])cc4)sc3n(Cc3c(F)cccc3F)c2=O)c1` gave an IC50 in data set [1] of 20 nM.

Regarding `CC(C)NC(=O)Nc1ccc(-c2sc3c(c2CN(C)Cc2ccccc2)c(=O)n(-c2ccccc2)c(=O)n3Cc2c(F)cccc2F)cc1`, in data set [1], the IC50 was found to be 0.2 nM.

`COc1cccc(-n2c(=O)c3c(CN(C)Cc4ccccc4)c(-c4ccc(N)cc4)sc3n(Cc3c(F)cccc3F)c2=O)c1` registered an IC50 in data set [1] of 1 nM.

On to `CN(Cc1ccccc1)Cc1c(-c2ccc(NC(=O)c3ccccc3)cc2)sc2c1c(=O)n(-c1ccccc1)c(=O)n2Cc1c(F)cccc1F`, for which, in [1], the IC50 amounted to 1 nM.

Regarding `CC(C)C(=O)Nc1ccc(-c2sc3c(c2CN(C)Cc2ccccc2)c(=O)n(-c2ccccc2)c(=O)n3Cc2c(F)cccc2F)cc1`, the half-inhibitory concentration (IC50) in [1] came out at 0.4 nM.

`COc1ccc(-c2sc3c(c2CN(C)Cc2ccccc2)c(=O)n(-c2ccc(OC)cc2)c(=O)n3Cc2c(F)cccc2F)cc1`: the IC50 in [1] was determined as 30 nM.

For the compound `COc1cccc(-n2c(=O)c3c(CN(C)Cc4ccccc4)c(-c4ccc(NC(=O)C(C)C)cc4)sc3n(Cc3c(F)cccc3F)c2=O)c1`, the 50% inhibitory concentration (IC50) in data set [1] is 0.3 nM.

In turn, `COc1ccc(-c2sc3c(c2CN(C)Cc2ccccc2)c(=O)n(-c2ccccc2OC)c(=O)n3Cc2c(F)cccc2F)cc1` showed an IC50 in data set [1] of 200 nM.

As to `COc1ccc(-c2sc3c(c2CN(C)Cc2ccccc2)c(=O)n(-c2cccc(OC)c2)c(=O)n3Cc2c(F)cccc2F)cc1`, in data set [1], the half-maximal inhibitory concentration (IC50) was 20 nM.

In the case of `CCNC(=O)Nc1ccc(-c2sc3c(c2CN(C)Cc2ccccc2)c(=O)n(-c2ccccc2)c(=O)n3Cc2c(F)cccc2F)cc1`, the Tmax in data set [2] stood at 3 h. Moreover, the AUC in [5] stood at 0.27 µM·h. For the same compound, the peak level in data set [4] (Cmax) was 63 nM.

`COc1ccc(-c2sc3c(c2CN(C)Cc2ccccc2)c(=O)n(C2CCCCC2)c(=O)n3Cc2c(F)cccc2F)cc1` had an IC50 in data set [1] of 700 nM.

As for `CONC(=O)Nc1ccc(-c2sc3c(c2CN(C)Cc2ccccc2)c(=O)n(-c2ccccc2)c(=O)n3Cc2c(F)cccc2F)cc1` [SUFUGOLIX], the LH concentration in data set [6] was determined as 0.55 mU ml-1; in [7], 0.1 mU ml-1; in [8], 1.01 mU ml-1; in [9] it was 0.91 mU ml-1; in [10], 0.19 mU ml-1; in data set [11] it was 0.18 mU ml-1. Moreover, the LH concentration in data set [12] came to 0.37 mU ml-1; in data set [13] it was 0.25 mU ml-1; in data set [14] it was 0.71 mU ml-1; in data set [15], 0.74 mU ml-1; in [16] it was 0.76 mU ml-1; in [17], 0.13 mU ml-1. Moreover, in data set [2], the Tmax was 6 h. In data set [5], this compound showed an AUC of 0.85 µM·h. Besides, the Cmax in data set [4] came out at 210 nM.
